A selection: hits, their analogues and other compounds. The true share with any hit is near 1.8%.
CHRM4 PAM: positive allosteric modulators of human muscarinic M4 receptor; P08173; CHO-K1 hM4/Gqi5, Fluo-8 calcium fluorescence, ACh EC20; 0% = ACh EC20, 100% = maximal ACh; activation, % at 3 µM; 360,000 tested, 0.4% active;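 active = activation above its plate's cutoff, the mean activation of sample wells plus 3 SD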
Target sequence (P08173 whole entry, looked up): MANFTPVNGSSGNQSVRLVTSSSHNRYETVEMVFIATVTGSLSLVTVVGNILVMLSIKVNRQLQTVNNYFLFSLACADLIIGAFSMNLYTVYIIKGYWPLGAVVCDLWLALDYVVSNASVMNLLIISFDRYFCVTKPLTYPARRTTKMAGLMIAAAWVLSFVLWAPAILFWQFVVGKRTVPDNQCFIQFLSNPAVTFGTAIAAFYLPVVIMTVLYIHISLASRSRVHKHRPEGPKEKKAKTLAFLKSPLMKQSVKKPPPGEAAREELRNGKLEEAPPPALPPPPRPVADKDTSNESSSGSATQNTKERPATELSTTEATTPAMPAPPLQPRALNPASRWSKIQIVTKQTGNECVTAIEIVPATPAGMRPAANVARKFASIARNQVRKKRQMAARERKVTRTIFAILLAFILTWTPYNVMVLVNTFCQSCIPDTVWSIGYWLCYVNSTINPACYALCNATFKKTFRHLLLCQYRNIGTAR
CHRM5 agonist: CHRM5 agonism in calcium assay | activation, % at 3 µM | 360,000 tested, 0.19% active | CHO-K1 hM5 cells, Fluo-8 calcium fluorescence; 0% DMSO wells, 100% maximal acetylcholine response | AID 624037 | P08912;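 active = activation above the run's mean over test compounds plus 3 SD, cut at about 23% in these data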;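 note: signal is peak over basal fluorescence ratio across the kinetic read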
M4 ag: CHRM4 agonism in calcium assay; activation, % at 3 µM; P08173; CHO-K1 hM4/Gqi5, Fluo-8 calcium fluorescence; vehicle 0%, full acetylcholine response 100%; 360,000 tested, 0.14% active; AID 624127;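 active = activation above the run mean over all test wells plus 3 SD, cut at about 32% in these data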;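 note: peak over basal fluorescence ratio per well then scaled between controls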
CHRM5 PAM: potentiates acetylcholine response at human M5 receptor; CHO-K1 hM5, Fluo-8 calcium, ACh EC20 PAM; 0% = ACh EC20, 100% = ACh EC100; activation, % at 3 µM; 360,000 tested, 0.3% active; AID 624038;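 active = activation above the run cutoff, the mean activation of all test compounds plus 3 SD, cut at about 18% in these data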
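System – CHO-K1 hM5 cells · Compound – 3 µM, single dose · Incubation – compound preincubation 140 s before EC20 acetylcholine addition · Technique – Fluo-8 calcium fluorescence · Measure – Max/basal fluorescence ratio as % of EC20–EC100 ACh window · Benchmarks – low control EC20 acetylcholine (0%), high control EC100 acetylcholine (100%) · Replication – singlicate, one well per test compound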
M4 antag: CHRM4 antagonism in calcium assay. P08173. CHO-hM4 cells, ACh EC80, Fluo-8 calcium fluorescence. inhibition, % at 3 µM. 360,000 tested, 0.73% active;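 active = inhibition above its plate's cutoff, the mean inhibition of sample wells plus 3 SD, cut at about 27% in these data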
M5 antag: blocks acetylcholine activation of human M5 receptor; inhibition, % at 3 µM; 360,000 tested, 0.59% active; P08912; CHO-hM5 cells, Fluo-8 calcium fluorescence, ACh EC80;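 active = inhibition above a per-plate cutoff, the mean of that plate's test compounds plus 3 SD, cut at about 27% in these data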
Large screens that a line does not name were inactive.

COc1ccc(C2C3=C(Nc4ncnn42)c2ccccc2CCC3)cc1 (stereo not given)	none
CCC1CCCCN1CCCNC(=O)CSc1nc2nc(C)c(Cc3ccccc3Cl)c(C)n2n1 (stereo not given)	M4 antag 31
Cc1cc(NC(=O)CN(C)CC(=O)Nc2ccc(Cl)c(C(F)(F)F)c2)no1	CHRM4 PAM 23
CCCn1c(=S)[nH]c2cc(C(=O)N3CCN(c4ccccc4OC)CC3)ccc2c1=O	M4 antag 38.9
CC[N+]1(CC(O)COC2CC(C)CC(C)(C)C2)CCOCC1 (stereo not given)	M4 antag 29
COc1ccccc1-c1nc(-c2ccccc2)[nH]c(=O)c1C#N	none
Cc1nn(-c2ccccc2)c(Cl)c1C(=O)NNC(=O)c1ccccc1O	none
CC1(C)N=C(N)N=C(N)N1c1ccc(CCCCc2ccccc2)cc1	M5 antag 41
CCC(C)C(NC(=O)C1CCC(C)CC1)C(=O)NC(C(=O)OC)C(C)C (stereo not given)	CHRM4 PAM 20.3
Nc1ccc(Nc2ccncc2)cc1	none
Cn1nc(Cc2cccc3ccccc23)c(C#N)c1N	none
N#Cc1ccc(S(=O)(=O)N2CCN(CC(=O)NCC3(N4CCOCC4)CCCCC3)CC2)cc1	none
COCCNC(=O)C1(C)CCN(C(=O)c2ccc3c(c2)C(C)(C)CCC3(C)C)C1 (stereo not given)	none
COc1ccc(OC)c(-c2c3cc(O)c(=O)cc-3oc3cc(O)c(O)cc23)c1	CHRM5 agonist 55, M4 ag 60
CCOc1cc(N2CCOCC2)c(OCC)cc1NC(=O)COC(=O)c1ccc(Cl)nc1	none
CC(=O)[C@@]1(O)CC[C@H]2[C@@H]3C[C@H](C)C4=CC(=O)CC[C@]4(C)[C@H]3CC[C@@]21C	M4 antag 33
O=C(Nc1ccccc1C(F)(F)F)C(O)(c1ccccc1)C1CCCCC1 (stereo not given)	none
Cc1nc2nc(SCC(=O)NCCCN3CCCCCC3)nn2c(C)c1Cc1ccccc1Cl	M4 antag 51
NC(=O)CC(NC(=O)Cc1cccc2ccccc12)c1ccc(NCC2CC2)c([N+](=O)[O-])c1 (stereo not given)	none
C=CCC[C@H](Cc1ccc(F)cc1)C(=O)OC[C@@H](NC(=O)[C@H](CC=C)CC(=O)NCCO)C(C)(C)C	none
O=C(Nc1ccc(Br)c(C(F)(F)F)c1)c1ccc(C(F)(F)F)cc1	M4 antag 34, M5 antag 31
COC(=O)c1ccccc1NC(=O)CSc1nc(O)c(-c2ccccc2)c(=O)[nH]1	none
CN(Cc1ccccc1)C(=O)c1[nH]c(C(F)(F)F)nc1-c1ccccc1	none
Cc1ccc(S(=O)(=O)N2CCCC(C(=O)N3CCN(c4ccccc4)CC3)C2)cc1 (stereo not given)	M5 antag 29.2
CCn1c(CNc2ccccc2Cl)nnc1SCCN1CCCCC1	M4 antag 33
CCn1nc(C)c([N+](=O)[O-])c1C(=O)NNC(=O)c1ccc(Cl)cc1	CHRM5 PAM 20
Cc1ccc(C(=O)NCCNC(=O)c2ccco2)cn1	none
Cc1c([C@@H]2C[C@H]3CN(Cc4cccc(Cl)c4)C(=O)[C@]34CCCN24)cnn1C	none
CCC(=O)NCCn1ccc2ccccc21	none
CC(C)(C)c1ccc(C(=O)NC(=S)NCc2cccnc2)cc1	none
Cn1c(SCC(=O)Nc2ccc3c(c2)CCC3)nnc1C1CC1	none
CC(=NNC(=S)N1CCN(c2ccccn2)CC1)c1nccs1	M4 antag 42.9, M5 antag 29.2
CCOc1ccc(Nc2nc(N)nc(CSC(=S)N3CCOCC3)n2)cc1	M5 antag 34.0
COc1ccc(S(=O)(=O)N2CCC(C(=O)N3CCc4ccccc4C3)CC2)cc1	none
Cc1cccc(C)c1OCCCCN1CCNCC1	none
CN1/C(=C\C=C2/SC(=S)NC2=O)C(C)(C)c2ccccc21	CHRM5 agonist 51, M4 ag 65, M4 antag 44, M5 antag 58
CC(NC(=O)Cn1c(=O)[nH]c2ccsc2c1=O)C12CC3CC(CC(C3)C1)C2 (stereo not given)	CHRM4 PAM 19
CCCNC(=O)c1ccccc1NS(=O)(=O)c1ccc(OC)c(OC)c1	none
CCN(C(=O)CSc1nc(N)cc(=O)[nH]1)c1c(N)n(Cc2ccccc2)c(=O)[nH]c1=O	none
O=C(COC(=O)c1ccccn1)NC12CC3CC(CC(C3)C1)C2	M4 antag 30
COc1ccccc1Nc1nc(=O)[nH]nc1C	none
CCN(Cc1nc2ccccc2c(=O)[nH]1)C(=O)c1ccc(C)c(NC(=O)c2ccco2)c1	none
Cc1c(CCOC(=O)C23CC4CC(CC(C4)C2)C3)sc[n+]1Cc1ccccc1	none
O=C(O)c1ccc(N/N=C/c2cccc(C(F)(F)F)c2)cc1	M5 antag 29
Cc1ccc(N2CCN(C(=O)c3cc(-c4ccc(F)cc4)[nH]c3C)CC2C)cc1 (stereo not given)	none
Cc1ccc(NC(=O)COC(=O)Cn2ccc(C(F)(F)F)n2)cc1Cl	CHRM4 PAM 22
CC(=O)Nc1cc(-c2ccccc2)cn2c(-c3ccc(F)cc3)cnc12	none
Cc1sc2ncn(CC(=O)N3CCOCC3)c(=O)c2c1-c1ccccc1	CHRM5 PAM 25
O=C(CCn1c(=S)[nH]c2ccccc2c1=O)NCC1CCCO1 (stereo not given)	CHRM4 PAM 19
Cc1c(O)c(S(=O)(=O)c2ccccc2)c(=O)n(-c2ccccc2)c1-c1ccccc1	M4 antag 26.9
CC(C)Cn1c(-c2ccc(F)cc2)n[nH]c1=S	none
COc1ccc(OC)c(C2C(C(=O)c3ccc(C)o3)=C(O)C(=O)N2CCCN2CCOCC2)c1 (stereo not given)	CHRM5 PAM 23
CCOc1ccc(/C(C)=N/NC(=O)c2nnn(-c3nonc3N)c2-c2cccs2)cc1	none
N#Cc1ccc(-c2ccc(F)cc2)nc1Oc1ccc(Cl)c(Cl)c1	CHRM4 PAM 33
CCN(CC(=O)NCc1cccs1)CC(=O)Nc1cccc(S(N)(=O)=O)c1	none
O=C1c2ccccc2C(Nc2ccc(Cl)cn2)N1c1ccccn1 (stereo not given)	CHRM4 PAM 18
